# Measured values published in ChEMBL document CHEMBL4602706, “Natural Product Evodiamine with Borate Trigger Unit: Discovery of Potent Antitumor Agents against Colon Cancer” (ACS Med Chem Lett, 2020).
# Activity calls are given as the source filed them. The calls are words filed in the database; no cut-off is given here.
# What was measured:
# A549 = assay: Antiproliferative activity against human A549 cells incubated for 72 hrs by CCK8 assay; assay type: functional, cell-based; conditions: Homo sapiens, A549, 72 h; read-out: IC50
# Summary of the method: (§1)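 HCT116, MCF-7 and A549 human cancer cell lines; antiproliferative activity read out by CCK8 assay. Evodiamine derivatives and camptothecin served as positive controls.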
# [1] = biological target: T1, DNA topoisomerase 1 (Homo sapiens) (UniProt P11387); assay: Inhibition of Top1 (unknown origin) at 500 uM using supercoiled pBR322 plasmid DNA as substrate incubated for 15 mins by PI staining based agarose gel electrophoresis analysis
# T1 sequence (whole entry): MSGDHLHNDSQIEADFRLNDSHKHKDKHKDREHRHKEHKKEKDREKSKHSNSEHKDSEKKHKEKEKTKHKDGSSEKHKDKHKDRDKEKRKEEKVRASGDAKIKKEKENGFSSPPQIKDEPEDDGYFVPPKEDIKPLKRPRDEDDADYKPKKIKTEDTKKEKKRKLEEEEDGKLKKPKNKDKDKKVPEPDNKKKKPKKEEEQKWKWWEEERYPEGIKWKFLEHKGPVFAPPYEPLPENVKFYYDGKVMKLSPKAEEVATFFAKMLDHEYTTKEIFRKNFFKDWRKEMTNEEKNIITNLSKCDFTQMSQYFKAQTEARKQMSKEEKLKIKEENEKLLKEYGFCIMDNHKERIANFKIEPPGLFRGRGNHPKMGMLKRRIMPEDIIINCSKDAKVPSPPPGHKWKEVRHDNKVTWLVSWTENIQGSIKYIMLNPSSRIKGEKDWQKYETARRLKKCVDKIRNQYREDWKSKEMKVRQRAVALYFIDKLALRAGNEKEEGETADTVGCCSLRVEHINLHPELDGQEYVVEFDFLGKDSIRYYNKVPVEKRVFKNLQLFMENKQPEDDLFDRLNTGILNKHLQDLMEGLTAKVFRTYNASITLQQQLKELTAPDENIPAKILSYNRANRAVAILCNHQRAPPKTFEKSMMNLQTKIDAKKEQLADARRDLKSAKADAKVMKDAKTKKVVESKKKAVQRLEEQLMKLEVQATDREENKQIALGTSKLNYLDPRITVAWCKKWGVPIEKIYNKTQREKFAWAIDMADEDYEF
# Summary of the method: (§2)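 Top1 inhibition tested at 500, 250 and 125 μM, and over 27.9 to 250 μM for selected compounds.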
# MCF7 = assay: Antiproliferative activity against human MCF7 cells incubated for 72 hrs by CCK8 assay; assay type: functional, cell-based; conditions: Homo sapiens, MCF7, 72 h; read-out: IC50; summary of the method: as §1
# [2] = Drug metabolism in human HCT116 cells assessed as 3-Fluoro-10-hydroxy-14-methyl-8,13,13b,14-tetrahydro-7H-indolo[2',3':3,4]pyrido[2,1-b]quinazolin-5-one release by measuring retention time incubated for 8 hrs by UPLC-QTOF/MS analysis; assay type: ADME, cell-based; conditions: hct-116, 8 h
# Summary of the method: (§3)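 Compounds incubated with HCT116 cells; culture media analysed by HPLC after 8, 48 and 72 h. Relative release rate taken from relative peak areas; parent and product identified by retention time.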
# HCT-116 [3] = assay: Antiproliferative activity against human HCT116 cells incubated for 72 hrs by CCK8 assay; assay type: functional, cell-based; conditions: Homo sapiens, HCT-116, 72 h; read-out: IC50; summary of the method: as §1
# [4] = Metabolic stability in mouse liver microsomes assessed as half life at 1 uM preincubated with compound followed by NADPH addition measured upto 45 mins by LC-MS/MS analysis; assay type: ADME, Microsome
# Summary of the method: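 In vitro stability in liver microsomes; terminal half-life determined.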
# HCT-116 [5] = assay: Induction of apoptosis in human HCT116 cells assessed as apoptotic cells at 0.4 uM incubated for 48 hrs by AnnexinV-FITC/PI staining based flow cytometric analysis (reference value: 6.25 to 8.23%); assay type: functional
# Summary of the method: (§4)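 HCT116 cells exposed to 0.05, 0.2 or 0.4 μM for 48 h. Apoptotic cells quantified by flow cytometry, n = 3.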
# HCT-116 [6] = assay: Induction of cell cycle arrest in human HCT116 cells assessed as accumulation at S phase at 0.2 uM incubated for 24 hrs by propidium iodide staining based flow cytometry (reference value: 30.31 to 40.69%); assay type: functional
# [7] = Drug metabolism in human HCT116 cells assessed as 3-Fluoro-10-hydroxy-14-methyl-8,13,13b,14-tetrahydro-7H-indolo[2',3':3,4]pyrido[2,1-b]quinazolin-5-one release at 0.2 mM by UPLC-QTOF/MS analysis relative to control; assay type: ADME, cell-based; conditions: hct-116, 200 µM, TDE = time-dependent effect
# HCT-116 [8] = assay: Induction of apoptosis in human HCT116 cells assessed as apoptotic cells at 0.2 uM incubated for 48 hrs by AnnexinV-FITC/PI staining based flow cytometric analysis (reference value: 6.25 to 8.23%); assay type: functional; summary of the method: as §4
# [9] = Toxicity in nude mouse xenografted with human HCT116 cells assessed as change in body weight at 10 mg/kg, ip bid measured every two days for 21 days; assay type: organism-based, HCT-116; conditions: in vivo, 504 h
# Summary of the method: (§5)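 HCT116 xenograft in mice. Dosing 10 mg/kg intraperitoneally over 21 consecutive days; tumour growth inhibition and body weight followed. Mean ± SEM, Student's t test versus vehicle group.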
# HCT-116 [10] = assay: Induction of cell cycle arrest in human HCT116 cells assessed as accumulation at G2 phase at 0.05 uM incubated for 24 hrs by propidium iodide staining based flow cytometry (reference value: 18.51 to 20.82%); assay type: functional
# HCT-116 [11] = assay: Induction of apoptosis in human HCT116 cells assessed as apoptotic cells at 0.05 uM incubated for 48 hrs by AnnexinV-FITC/PI staining based flow cytometric analysis (reference value: 6.25 to 8.23%); assay type: functional; summary of the method: as §4
# HCT-116 [12] = assay: Induction of cell cycle arrest in human HCT116 cells assessed as accumulation at S phase at 0.4 uM incubated for 24 hrs by propidium iodide staining based flow cytometry (reference value: 30.31 to 40.69%); assay type: functional
# [13] = biological target: T2, DNA topoisomerase II (Homo sapiens) (UniProt P11388+Q02880); assay: Inhibition of Top2 (unknown origin) using supercoiled pBR322 plasmid as substrate incubated for 30 mins by PI staining based agarose gel electrophoresis analysis; assay type: protein assay
# HCT-116 [14] = assay: Induction of cell cycle arrest in human HCT116 cells assessed as accumulation at S phase at 0.05 uM incubated for 24 hrs by propidium iodide staining based flow cytometry (reference value: 30.31 to 40.69%); assay type: functional
# HCT-116 [15] = assay: Induction of cell cycle arrest in human HCT116 cells assessed as accumulation at G1 phase at 0.2 uM incubated for 24 hrs by propidium iodide staining based flow cytometry (reference value: 38.49 to 51.18%); assay type: functional
# HCT-116 [16] = assay: Induction of apoptosis in human HCT116 cells incubated for 48 hrs by AnnexinV-FITC/PI staining based flow cytometric analysis; assay type: functional, cell-based
# [17] = biological target: T1, DNA topoisomerase 1 (Homo sapiens); assay: Inhibition of Top1 (unknown origin) at 125 uM using supercoiled pBR322 plasmid DNA as substrate incubated for 15 mins by PI staining based agarose gel electrophoresis analysis; summary of the method: as §2
# HCT-116 [18] = assay: Induction of cell cycle arrest in human HCT116 cells assessed as accumulation at G1 phase at 0.4 uM incubated for 24 hrs by propidium iodide staining based flow cytometry (reference value: 38.49 to 51.18%); assay type: functional
# [19] = biological target: T2, DNA topoisomerase II (Homo sapiens); assay: Inhibition of Top2 (unknown origin) at 50 uM using supercoiled pBR322 plasmid DNA as substrate incubated for 30 mins by PI staining based agarose gel electrophoresis analysis; assay type: protein assay
# HCT-116 [20] = assay: Induction of cell cycle arrest in human HCT116 cells assessed as accumulation at G2 phase at 0.4 uM incubated for 24 hrs by propidium iodide staining based flow cytometry (reference value: 18.51 to 20.82%); assay type: functional
# [21] = Drug metabolism in PBS buffer assessed as H2O2-mediated 3-Fluoro-10-hydroxy-14-methyl-8,13,13b,14-tetrahydro-7H-indolo[2',3':3,4]pyrido[2,1-b]quinazolin-5-one release rate at pH 7.4 incubated for 8 hrs in presence of 0.05 mM H2O2 by HPLC analysis; assay type: physicochemical; conditions: pH 7.4, 8 h
# Summary of the method: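 Release of the parent compound after treatment with H2O2 at varied concentrations, including 0.05 mM, in PBS pH 7.4. Analysed by HPLC.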
# HCT-116 [22] = assay: Antitumour activity against human HCT116 cells xenografted in nude mouse assessed as tumour growth inhibition at 10 mg/kg, ip bid measured every two days for 21 days by caliper method relative to control; assay type: functional; conditions: HCT-116, ip, read-out: TGI; summary of the method: as §5
# HCT-116 [23] = assay: Induction of cell cycle arrest in human HCT116 cells assessed as accumulation at G2 phase at 0.2 uM incubated for 24 hrs by propidium iodide staining based flow cytometry (reference value: 18.51 to 20.82%); assay type: functional
# HCT-116 [24] = assay: Induction of cell cycle arrest in human HCT116 cells assessed as accumulation at G1 phase at 0.05 uM incubated for 24 hrs by propidium iodide staining based flow cytometry (reference value: 38.49 to 51.18%); assay type: functional
# [25] = Drug metabolism in human HCT116 cells assessed as 3-Fluoro-10-hydroxy-14-methyl-8,13,13b,14-tetrahydro-7H-indolo[2',3':3,4]pyrido[2,1-b]quinazolin-5-one release by measuring parent compound retention time incubated for 8 hrs by UPLC-QTOF/MS analysis; assay type: ADME, cell-based; conditions: hct-116, 8 h; summary of the method: as §3
# [26] = biological target: T1, DNA topoisomerase 1 (Homo sapiens); assay: Inhibition of Top1 (unknown origin) at 83.3 uM using supercoiled pBR322 plasmid DNA as substrate incubated for 15 mins by PI staining based agarose gel electrophoresis analysis
# HCT-116 [27] = assay: Antitumour activity against human HCT116 cells xenografted in nude mouse assessed as tumour growth inhibition at 0.5 mg/kg, ip qd measured every two days for 21 days by caliper method relative to control; assay type: functional; conditions: HCT-116, ip, read-out: TGI
# [28] = Toxicity in nude mouse xenografted with human HCT116 cells assessed as change in body weight at 0.5 mg/kg, ip qd measured every two days for 21 days; assay type: organism-based, HCT-116; conditions: in vivo, 504 h
# [29] = Inhibition of porcine brain tubulin polymerization measured at 1 min interval for 15 to 30 mins by spectrophotometric method; set-up: species or system Sus scrofa
Structure (SMILES),IC50 (A549) [nM],inhibition [1],IC50 (MCF7) [nM],IC50 (HCT-116 [3]) [nM],half-life at 1 µM [4] [min],Activity (HCT-116 [5]) [%],Activity (HCT-116 [6]) [%],Drug metabolism [7],Activity (HCT-116 [8]) [%],Activity (HCT-116 [10]) [%],Activity (HCT-116 [11]),Activity (HCT-116 [12]) [%],inhibition [13],Activity (HCT-116 [14]) [%],Activity (HCT-116 [15]) [%],Activity (HCT-116 [16]),inhibition [17],Activity (HCT-116 [18]) [%],inhibition [19],Activity (HCT-116 [20]) [%],other results
CN1c2ccc(F)cc2C(=O)N2CCc3c([nH]c4ccc(O)cc34)C21 (configuration not stated),29,Active,31,27,3.69,,,,,,,,,,,,,,,,Retention_time [2]: 7.3 min
CN1c2ccc(F)cc2C(=O)N2CCc3c([nH]c4ccc(OC(=O)OCc5ccc(B6OC(C)(C)C(C)(C)O6)cc5)cc34)C21 (configuration not stated),37,Active,33,16,8.36,61.73,45.69,Tde,55.64,26.88,41.28 - 42.28%,38.8,Active,38.8,8.82,Dose-dependent effect,Active,4.95,Active,56.25,Activity [9]: Non-Toxic; Drug metabolism [21]: Dose-dependent effect; inhibition in vivo at 10 mg/kg (HCT-116 [22]): 64.4%; Activity (HCT-116 [23]): 45.49%; Activity (HCT-116 [24]): 34.32%; Retention_time [25]: 11.4 min; inhibition [26]: Active
CN1c2ccc(F)cc2C(=O)N2CCc3c([nH]c4ccc(OC(=O)OCc5ccc(B(O)O)cc5)cc34)C21 (configuration not stated),44,Active,32,41,0.74,64.47,48.96,Tde,54.28,29.47,44.4%,43.36,Active,56.44,7.6,Dose-dependent effect,Active,5.41,Active,51.23,Drug metabolism [21]: Dose-dependent effect; Activity (HCT-116 [23]): 43.45%; Activity (HCT-116 [24]): 14.09%; Retention_time [25]: 8.6 min; inhibition [26]: Active
CC[C@@]1(O)C(=O)OCc2c1cc1n(c2=O)Cc2cc3c(CN(C)C)c(O)ccc3nc2-1 [TOPOTECAN],,,,,,,,,,,,,,,,,,,,,inhibition in vivo at 0.5 mg/kg (HCT-116 [27]): 68.8%; Activity [28]: Toxic
CN1c2ccccc2C(=O)N2CCc3c([nH]c4ccc(OC(=O)OCc5ccc(B(O)O)cc5)cc34)C21 (configuration not stated),130,Active,140,52,,,,,,,,,,,,,Active,,Active,,IC50 [29]: 25700 nM
